Test results as given in ChEMBL document CHEMBL1127736, “Isozyme-specific glutathione-S-transferase inhibitors: design and synthesis” (J Med Chem, 1994).
Numbered stars: 1 amine (or outer) side, 2 acyl side, 3 side chain; on linkers, the order of the positions; unused ones are H or OH. Square brackets hold non-standard residues; d marks the D form. Peptide text beside a SMILES is read from it. * marks the point of attachment. γGlu = O=C(O)[CH](CCC(=O)[*:2])N[*:1]; Phg = N[CH](C(=O)O)c1ccccc1; Bn = c1ccc(C*)cc1

How the values were obtained:
[1] = target: T1, Glutathione S-transferase Mu 1 (Homo sapiens, UniProt P09488); assay: Inhibitory activity was measured on recombinant human Glutathione-S-transferase M1a enzyme
T1 sequence (P09488 whole entry): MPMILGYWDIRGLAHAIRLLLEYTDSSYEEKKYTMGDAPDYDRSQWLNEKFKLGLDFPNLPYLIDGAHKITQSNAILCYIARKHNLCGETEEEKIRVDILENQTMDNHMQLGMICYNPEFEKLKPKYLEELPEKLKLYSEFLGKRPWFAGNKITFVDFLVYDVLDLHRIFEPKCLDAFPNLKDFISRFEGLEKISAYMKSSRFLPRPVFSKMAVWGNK
Outline: (§1)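 Enzyme inhibition was measured in the reaction of recombinant human GST isozymes (four isozymes tested) with glutathione and 1-chloro-2,4-dinitrobenzene (CDNB) as the electrophilic substrate. Ki values were determined by a previously published method. The error in each measurement is stated as ±30%.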

[2] = target: T2, Glutathione S-transferase A1 (Homo sapiens, UniProt P08263); assay: Inhibitory activity was measured on recombinant human Glutathione-S-transferase A1 enzyme; outline: as §1
T2 sequence (P08263 whole entry): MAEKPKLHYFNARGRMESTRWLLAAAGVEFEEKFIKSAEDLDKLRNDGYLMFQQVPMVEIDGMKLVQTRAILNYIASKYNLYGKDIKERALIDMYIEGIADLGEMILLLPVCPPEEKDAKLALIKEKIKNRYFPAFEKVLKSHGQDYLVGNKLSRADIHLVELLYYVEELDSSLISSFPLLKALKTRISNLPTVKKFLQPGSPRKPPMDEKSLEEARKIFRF

[3] = target: T3, Glutathione S-transferase Mu 2 (Homo sapiens, UniProt P28161); assay: Inhibitory activity was measured on recombinant human Glutathione S-transferase Mu 2; outline: as §1
T3 sequence (P28161 whole entry): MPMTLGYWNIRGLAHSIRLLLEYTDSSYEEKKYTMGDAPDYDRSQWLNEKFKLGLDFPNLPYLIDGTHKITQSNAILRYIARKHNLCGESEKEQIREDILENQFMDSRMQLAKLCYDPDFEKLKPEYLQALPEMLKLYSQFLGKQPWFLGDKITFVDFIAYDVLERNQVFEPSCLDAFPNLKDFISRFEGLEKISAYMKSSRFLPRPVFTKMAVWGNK

[4] = target: Glutathione S-transferase P (Homo sapiens, UniProt P09211); assay: Inhibitory activity was measured on recombinant human Glutathione S-transferase P; outline: as §1
Sequence of Glutathione S-transferase P (P09211 whole entry): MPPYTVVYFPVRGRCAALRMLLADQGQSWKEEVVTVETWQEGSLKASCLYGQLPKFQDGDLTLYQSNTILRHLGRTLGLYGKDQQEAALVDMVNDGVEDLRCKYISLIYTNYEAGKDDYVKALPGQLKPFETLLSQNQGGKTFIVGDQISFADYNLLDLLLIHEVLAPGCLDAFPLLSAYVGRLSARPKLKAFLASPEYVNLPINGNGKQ

[5] = target: T1, Glutathione S-transferase Mu 1; assay: Inhibitory activity was measured on recombinant human Glutathione S-transferase Mu 1; outline: as §1

Row | SMILES | Ki [1] | Ki [2] | Ki [3] | Ki [4] | Ki [5]
1 | NC(CCC(=O)NC(CSCc1ccc(Cl)cc1)C(=O)NC(C(=O)O)c1ccccc1)C(=O)O (configuration not stated) | 15.1 µM | 14.7 µM | 48.3 µM | 0.12 µM | 
2 | CCCCCCSCC(NC(=O)CCC(N)C(=O)O)C(=O)NCC(=O)O (configuration not stated) |  | 0.84 µM | 36 µM |  | 2 µM
3 | CCCCCCSCC(NC(=O)CCC(N)C(=O)O)C(=O)NC(C(=O)O)c1ccccc1 (configuration not stated) |  | 5.8 µM | 97 µM | 0.85 µM | 41 µM
4 | NC(CCC(=O)NC(CSCc1ccccc1)C(=O)NC(C(=O)O)c1ccccc1)C(=O)O (configuration not stated) (γGlu-Cys(Bn)-[Phg]-OH; configuration not given here) |  | 24.3 µM | 184 µM | 0.42 µM | 57.8 µM

Further lines, results first:

Row | Ki [1] | Ki [2] | Ki [3] | Ki [4] | Ki [5] | SMILES
5 |  | 360 µM | 26 µM | 710 µM | 22 µM | NC(CCC(=O)NC(CSCc1ccccc1)C(=O)NCCC(=O)O)C(=O)O (configuration not stated)
6 |  | 43 µM | 42 µM | 550 µM | 11 µM | CCCCCCSCC(NC(=O)CCC(N)C(=O)O)C(=O)NCCC(=O)O (configuration not stated)
7 |  | 43 µM | 20 µM | 40 µM | 2.1 µM | Cc1ccc(CSCC(NC(=O)CCC(N)C(=O)O)C(=O)NCCC(=O)O)cc1 (configuration not stated)
